Active and inactive are the calls of the source. No cut-off for these calls is given here.
Legend:
[1] = molecular target: T1, Glutaminase kidney isoform, mitochondrial (Homo sapiens, UniProt O94925); assay: Inhibition of recombinant human His-tagged KGA (L123 to L669 residues) expressed in Escherichia coli BL21(DE3)pLysS using glutamine substrate preincubated for 10 mins followed by substrate addition measured after 60 mins by glutamate dehydrogenase coupled enzyme assay
T1 sequence (O94925 whole entry): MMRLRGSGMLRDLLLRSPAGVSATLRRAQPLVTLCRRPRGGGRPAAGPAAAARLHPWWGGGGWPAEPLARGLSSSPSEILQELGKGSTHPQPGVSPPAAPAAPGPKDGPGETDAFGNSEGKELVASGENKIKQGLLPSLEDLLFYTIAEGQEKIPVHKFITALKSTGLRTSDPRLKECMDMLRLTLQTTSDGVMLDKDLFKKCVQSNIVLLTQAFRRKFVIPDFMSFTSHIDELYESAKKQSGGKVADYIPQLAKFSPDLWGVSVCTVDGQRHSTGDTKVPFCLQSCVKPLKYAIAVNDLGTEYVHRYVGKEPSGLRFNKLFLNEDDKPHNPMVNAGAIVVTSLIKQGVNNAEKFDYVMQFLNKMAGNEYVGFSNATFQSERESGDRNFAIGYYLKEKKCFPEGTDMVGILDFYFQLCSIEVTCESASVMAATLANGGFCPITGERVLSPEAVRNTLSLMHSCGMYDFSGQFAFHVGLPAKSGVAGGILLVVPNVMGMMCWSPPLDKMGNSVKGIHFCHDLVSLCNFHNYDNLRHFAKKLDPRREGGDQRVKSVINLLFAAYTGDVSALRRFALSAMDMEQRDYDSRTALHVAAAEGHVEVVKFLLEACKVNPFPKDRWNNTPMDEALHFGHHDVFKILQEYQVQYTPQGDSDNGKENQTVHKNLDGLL

[2] = molecular target: T2, Glutaminase liver isoform, mitochondrial (Homo sapiens, UniProt Q9UI32); assay: Inhibition of recombinant human His-tagged GAB (P56 to V602 residues) expressed in Escherichia coli C41(DE3)pLysS using glutamine as substrate preincubated for 10 mins followed by substrate addition measured after 60 mins by glutamate dehydrogenase coupled enzyme assay
T2 sequence (Q9UI32 whole entry): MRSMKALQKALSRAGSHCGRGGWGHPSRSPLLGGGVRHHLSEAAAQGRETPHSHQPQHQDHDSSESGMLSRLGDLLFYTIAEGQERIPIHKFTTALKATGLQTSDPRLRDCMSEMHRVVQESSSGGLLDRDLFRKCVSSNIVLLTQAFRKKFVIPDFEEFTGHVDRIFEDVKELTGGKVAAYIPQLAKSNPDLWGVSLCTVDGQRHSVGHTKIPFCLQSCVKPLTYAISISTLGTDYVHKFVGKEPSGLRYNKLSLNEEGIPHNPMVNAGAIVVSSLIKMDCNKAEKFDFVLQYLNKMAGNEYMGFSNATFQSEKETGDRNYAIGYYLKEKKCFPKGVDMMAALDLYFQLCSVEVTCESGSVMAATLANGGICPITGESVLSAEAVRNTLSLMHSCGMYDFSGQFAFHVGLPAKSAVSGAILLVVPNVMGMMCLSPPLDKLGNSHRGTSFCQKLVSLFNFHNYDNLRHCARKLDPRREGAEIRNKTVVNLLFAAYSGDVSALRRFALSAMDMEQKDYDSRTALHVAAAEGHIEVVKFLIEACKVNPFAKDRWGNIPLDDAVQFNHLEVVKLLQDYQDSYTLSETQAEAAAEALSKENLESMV

[3] = molecular target: T1, Glutaminase kidney isoform, mitochondrial; assay: Inhibition of recombinant human MCF7 cells derived His-tagged GAC (L123 to S598 residues) expressed in Escherichia coli C41(DE3)pLysS using glutamine as substrate preincubated for 10 mins followed by substrate addition measured after 60 mins by glutamate dehydrogenase coupled enzyme assay
In short: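 Human GAC cloned from MCF7 cDNA into pET28a(+) as a His-tagged construct. Expressed in E. coli C41(DE3)pLysS in Terrific Broth with kanamycin, induced with 1 mM IPTG for 6 h at 25 °C. Purified on Ni2+ resin with 500 mM imidazole elution and exchanged into 50 mM NaH2PO4, 50 mM Tris-HCl pH 8.0, 2 mM DTT, 50% glycerol. Activity measured by two-step glutaminase assay.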

[4] = organism: Homo sapiens; assay: Selectivity index, ratio of IC50 for recombinant human His-tagged GAB (P56-V602 residues) expressed in Escherichia coli C41(DE3)pLysS to IC50 for recombinant human His-tagged KGA (L123 to L669 residues) expressed in Escherichia coli BL21(DE3)pLysS
[5] = tested on: ASPC1; assay: Anticlonogenic activity against human Aspc-1 cells at 2 uM after 21 days by crystal violet staining based assay relative to control; assay type: functional; conditions: ASPC1, 504 h
In short: (§1)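 Anchorage-dependent colony formation: AsPC-1 cells seeded at 1000 cells/well in six-well plates and treated with compound. Colony formation is expressed as percent of vehicle treatment. Mean ± SD from at least three independent experiments, each in duplicate.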

[6] = organism: Homo sapiens; assay: Selectivity ratio of IC50 for recombinant human His-tagged KGA R387L mutant expressed in Escherichia coli BL21(DE3)pLysS to IC50 for human His-tagged KGA (L123 to L669 residues) expressed in Escherichia coli BL21(DE3)pLysS
[7] = Inhibition of recombinant human His-tagged KGA R387L mutant expressed in Escherichia coli BL21(DE3)pLysS using glutamine substrate preincubated for 10 mins followed by substrate addition measured after 60 mins
[8] = tested on: ASPC1; assay: Growth inhibition of human Aspc-1 cells after 72 hrs by MTS assay; assay type: functional, cell-based; conditions: ASPC1, 72 h
In short: (§2)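 Growth inhibition by MTS viability read-out. Cells seeded in 96-well plates at 4000/well (AsPC-1) or 8500/well (MDA-MB-231). Mean ± SD from at least three independent experiments, each in duplicate.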

[9] = molecular target: T3, Glutaminase liver isoform, mitochondrial (Homo sapiens) (UniProt Q9UI32); assay: Inhibition of human GLS2 in GLS1 deficient human Aspc-1 cells assessed as decrease in cellular glutamate production at 3.13 to 100 uM after 4 hrs by amplex red glutamic acid assay
T3 sequence (whole entry): T2 sequence (Q9UI32 whole entry)
In short: (§3)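 GLS-knockout AsPC-1 cells made with GLS-KO ZFN mRNA, single-cell cloned, and grown in glutamine-free RPMI 1640 with 10% FBS. Cells seeded at 30 000/well and grown 24 h at 37 °C. Treated 4 h with 1% DMSO vehicle or 3.13−100 μM inhibitor, washed with PBS, and lysed in NP-40 buffer (4 °C, 20 min). Lysate glutamate measured by Amplex Red. Three independent experiments in duplicate.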

[10] = organism: Homo sapiens; assay: Selectivity ratio of IC50 for recombinant human His-tagged KGA R387A mutant expressed in Escherichia coli BL21(DE3)pLysS to IC50 for human His-tagged KGA (L123 to L669 residues) expressed in Escherichia coli BL21(DE3)pLysS
[11] = molecular target: T3, Glutaminase liver isoform, mitochondrial (Homo sapiens); assay: Inhibition of human GLS2 in GLS1 deficient human Aspc-1 cells assessed as decrease in cellular glutamate production after 4 hrs by amplex red glutamic acid assay; in short: as §3
[12] = Inhibition of recombinant human His-tagged KGA S384A mutant expressed in Escherichia coli BL21(DE3)pLysS using glutamine substrate preincubated for 10 mins followed by substrate addition measured after 60 mins
[13] = molecular target: Glutaminase 1/2 (Homo sapiens) (UniProt O94925+Q9UI32); conditions: 3.13 to 100 uM
[14] = organism: Homo sapiens; assay: Selectivity ratio of IC50 for recombinant human His-tagged KGA S384A mutant expressed in Escherichia coli BL21(DE3)pLysS to IC50 for human His-tagged KGA (L123 to L669 residues) expressed in Escherichia coli BL21(DE3)pLysS
[15] = organism: Homo sapiens; assay: Selectivity ratio of IC50 for recombinant human His-tagged KGA K507A mutant expressed in Escherichia coli BL21(DE3)pLysS to IC50 for human His-tagged KGA (L123 to L669 residues) expressed in Escherichia coli BL21(DE3)pLysS
[16] = Inhibition of recombinant human His-tagged KGA R387A mutant expressed in Escherichia coli BL21(DE3)pLysS using glutamine substrate preincubated for 10 mins followed by substrate addition measured after 60 mins
[17] = tested on: MDA-MB-231; assay: Growth inhibition of human MDA-MB-231 cells after 72 hrs by MTS assay; assay type: functional, cell-based; conditions: MDA-MB-231, 72 h; in short: as §2
[18] = Inhibition of recombinant human His-tagged KGA K507A mutant expressed in Escherichia coli BL21(DE3)pLysS using glutamine substrate preincubated for 10 mins followed by substrate addition measured after 60 mins
[19] = tested on: ASPC1; assay: Anticlonogenic activity against human Aspc-1 cells at 10 uM after 21 days by crystal violet staining based assay relative to control; assay type: functional; conditions: ASPC1, 504 h; in short: as §1

SMILES | IC50 [1] [µM] | IC50 [2] [µM] | IC50 [3] [µM] | Ratio IC50 [4] | Ratio IC50 [6] | IC50 [7] [µM] | IC50 [8] [µM] | inhibition [9] | Ratio IC50 [10] | inhibition [11] | IC50 [12] [µM] | inhibition [13] | Ratio IC50 [14] | Ratio IC50 [15] | IC50 [16] [µM] | IC50 [17] [µM] | IC50 [18] [µM] | inhibition at 2 µM [5] [%] | inhibition at 10 µM [19] [%]
O=C1NC(=O)/C(=C/c2cc(-c3ccccc3)n(-c3ccc(Br)cc3)c2-c2ccccc2)S1 | 4.9 | 11.8 | 8.76 | 2.4 |  |  |  |  |  |  |  |  |  |  |  |  |  |  | 
O=C1NC(=O)/C(=C/c2cc(-c3cccs3)n(-c3ccc(Br)cc3)c2-c2cccs2)S1 | 0.754 | 3.78 | 1.27 | 5 |  |  |  |  |  |  |  |  |  |  |  |  |  |  | 
Cc1cc(/C=C2\SC(=O)NC2=O)c(C)n1-c1ccc(-c2ccc(/C=C3\SC(=O)NC3=O)cc2)c(O)c1 | 0.247 | 5.72 | 0.76 | 23 |  |  |  |  |  |  |  |  |  |  |  |  |  |  | 
COc1cc(-n2c(C)cc(/C=C3\SC(=O)NC3=O)c2C)ccc1-c1ccc(/C=C2\SC(=O)NC2=O)cc1 | 0.243 | 2.14 | 0.355 | 8.8 |  |  |  |  |  |  |  |  |  |  |  |  |  |  | 
CCc1cc(-c2ccc(-n3c(-c4ccccc4)cc(/C=C4\SC(=O)NC4=O)c3-c3ccccc3)cc2)ccc1/C=C1\SC(=O)NC1=O | 0.056 | 1.24 | 0.217 | 22 |  |  | 8.8 |  |  |  |  |  |  |  |  | 8.2 |  | 51 | 91
Cc1cc(/C=C2\SC(=O)NC2=O)c(C)n1-c1ccc(Br)cc1 | 3.1 | > 100 | 5.37 | > 32 |  |  |  |  |  |  |  |  |  |  |  |  |  |  | 
CCc1cc(-c2ccc(-n3c(C)cc(/C=C4\SC(=O)NC4=O)c3C)cc2C#N)ccc1/C=C1\SC(=O)NC1=O | 0.059 | 1.19 | 0.092 | 20 |  |  |  |  |  |  |  |  |  |  |  |  |  |  | 
CCc1cc(-c2ccc(-n3c(C)cc(/C=C4\SC(=O)NC4=O)c3C)cc2OC)ccc1/C=C1\SC(=O)NC1=O | 0.066 | 1.19 | 0.177 | 18 |  |  |  |  |  |  |  |  |  |  |  |  |  |  | 

Compounds with a lower IC50 [1], results first:

IC50 [1] [µM] | IC50 [2] [µM] | IC50 [3] [µM] | Ratio IC50 [4] | Ratio IC50 [6] | IC50 [7] [µM] | IC50 [8] [µM] | inhibition [9] | Ratio IC50 [10] | inhibition [11] | IC50 [12] [µM] | inhibition [13] | Ratio IC50 [14] | Ratio IC50 [15] | IC50 [16] [µM] | IC50 [17] [µM] | IC50 [18] [µM] | SMILES | inhibition at 2 µM [5] [%] | inhibition at 10 µM [19] [%]
0.045 | 0.261 | 0.151 | 5.8 | 13.4 | 0.603 | 10 | Active | 197 | Dose-dependent effect | 0.078 | Active | 1.7 | 4.2 | 8.88 | 13.4 | 0.187 | O=C1NC(=O)/C(=C/c2ccc(-c3ccc(-n4c(-c5ccccc5)cc(/C=C5\SC(=O)NC5=O)c4-c4ccccc4)cc3)cc2)S1 | 79 | 94
0.039 | 1.03 | 0.087 | 26 |  |  | 12.5 |  |  |  |  |  |  |  |  | 15.3 |  | CCc1cc(-c2ccc(-n3c(C)cc(/C=C4\SC(=O)NC4=O)c3C)cc2)ccc1/C=C1\SC(=O)NC1=O | 28 | 59
0.048 | 0.787 | 0.148 | 16 |  |  | 12 |  |  |  |  |  |  |  |  | 8.9 |  | COc1cc(-n2c(-c3ccccc3)cc(/C=C3\SC(=O)NC3=O)c2-c2ccccc2)ccc1-c1ccc(/C=C2\SC(=O)NC2=O)cc1 | 90 | 95
0.035 | 0.269 | 0.053 | 7.7 |  |  | 11.9 |  |  |  |  |  |  |  |  | 10.6 |  | COc1cc(-n2c(-c3cccs3)cc(/C=C3\SC(=O)NC3=O)c2-c2cccs2)ccc1-c1ccc(/C=C2\SC(=O)NC2=O)cc1 | 89 | 95
0.054 | 1.72 | 0.391 | 32 |  |  | 24.8 |  |  |  |  |  |  |  |  | 26.3 |  | CCc1cc(-c2ccc(-n3c(-c4cccs4)cc(/C=C4\SC(=O)NC4=O)c3-c3cccs3)cc2)ccc1/C=C1\SC(=O)NC1=O | 44 | 89

— ChEMBL document CHEMBL4011632, “Design, Synthesis, and Evaluation of Thiazolidine-2,4-dione Derivatives as a Novel Class of Glutaminase Inhibitors” (J Med Chem, 2017)
